Laboratory results taken from ChEMBL document CHEMBL4837222, “Design and synthesis of novel benzothiophene analogs as selective estrogen receptor covalent antagonists against breast cancer” (Eur J Med Chem, 2021).
The source made the active and inactive calls. No cut-off for these calls is given here.

Legend:
[1] = biological target: T1, Estrogen receptor (Homo sapiens) (UniProt P03372); experiment: Covalent antagonist activity at ERalpha receptor in human ishikawa cells assessed as suppression of E2-stimulated PGR expression at 0.25 to 10 uM measured after 3 days by RT-PCR analysis; type: cell-based; conditions: filed as antagonist, dose 0.25-10 µM, time 3.0 day
T1 sequence (whole entry): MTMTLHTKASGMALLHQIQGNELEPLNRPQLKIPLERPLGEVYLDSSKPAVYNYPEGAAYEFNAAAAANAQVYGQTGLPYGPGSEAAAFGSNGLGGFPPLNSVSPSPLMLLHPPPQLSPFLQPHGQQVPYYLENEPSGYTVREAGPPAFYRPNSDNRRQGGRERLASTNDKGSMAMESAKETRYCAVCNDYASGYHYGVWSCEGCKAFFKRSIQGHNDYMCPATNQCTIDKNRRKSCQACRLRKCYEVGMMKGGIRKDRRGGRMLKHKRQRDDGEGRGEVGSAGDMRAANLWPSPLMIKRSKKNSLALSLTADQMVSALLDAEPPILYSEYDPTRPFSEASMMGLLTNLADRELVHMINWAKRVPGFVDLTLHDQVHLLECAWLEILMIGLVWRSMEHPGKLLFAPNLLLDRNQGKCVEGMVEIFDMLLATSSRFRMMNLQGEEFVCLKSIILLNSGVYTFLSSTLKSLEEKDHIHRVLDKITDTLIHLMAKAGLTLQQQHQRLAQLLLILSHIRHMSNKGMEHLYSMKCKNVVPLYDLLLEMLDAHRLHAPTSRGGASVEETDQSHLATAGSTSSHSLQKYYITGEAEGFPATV
How it was run: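 Ishikawa cells stimulated with E2 and exposed 3 days to compound at 0.25, 0.5, 1 and 10 µM. PGR mRNA quantified by SYBR Green real-time PCR, normalised to GAPDH, ΔΔCT method.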

MCF7 [2] = experiment: Induction of apoptosis in human MCF7 cells assessed as necrotic cells at 10 uM incubated for 24 hrs by AnnexinV-FITC/propidium iodide staining based flow cytometric analysis (reference value: 0.4%); type: functional
MCF7 [3] = experiment: Induction of apoptosis in human MCF7 cells assessed as early apoptotic cells at 5 uM incubated for 24 hrs by Annexin-V-FITC/propidium iodide staining based flow cytometric analysis (reference value: 0.8%); type: functional
Estrogen receptor = biological target: T2, Estrogen receptor (Homo sapiens, UniProt P03372); experiment: Induction of ERalpha activity in human ishikawa cells assessed as induction of cell proliferation at 156 to 5000 nM measured after 3 days; type: cell-based; conditions: 72 h, 5 µM, dose 156-5000 nM, time 3 day
T2 sequence (P03372 whole entry): T1 sequence (whole entry)

MCF7 [4] = experiment: Cell cycle arrest in human MCF7 cells assessed as accumulation at G2/M phase at 5 uM measured after 48 hrs by propidium iodide staining based flow cytometric analysis (reference value: 12.24%); type: functional
[5] = Intrinsic clearance in rat; type: ADME
MCF7 [6] = experiment: Induction of apoptosis in human MCF7 cells assessed as late apoptotic cells at 1 uM incubated for 24 hrs by AnnexinV-FITC/propidium iodide staining based flow cytometric analysis (reference value: 0.7%); type: functional
[7] = Lipophilicity, logD of compound; type: physicochemical; conditions: octanol/water
[8] = biological target: T1, Estrogen receptor (Homo sapiens); experiment: Covalent antagonist activity at ERalpha in human MCF7 cells assessed as decrease in estradiol-induced TFF1 mRNA expression level at 0.25 to 10 uM measured after 24 hrs by RT-PCR analysis; type: cell-based; conditions: filed as antagonist, dose 0.25-10 µM
How it was run: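 MCF-7 cells stimulated with estradiol, then co-incubated 24 h with compound at 0.25, 0.5, 1 and 10 µM. RNA was reverse-transcribed and GREB1 or TFF1 measured by SYBR Green qPCR: 95 °C 10 min, then 40 cycles of 95 °C 5 s, 60 °C 60 s, 95 °C 15 s. Normalised to GAPDH, ΔΔCT method.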

MCF7 [9] = experiment: Cell cycle arrest in human MCF7 cells assessed as accumulation at G2/M phase at 10 uM measured after 48 hrs by propidium iodide staining based flow cytometric analysis (reference value: 12.24%); type: functional

inhibition [1]: Active
CLint scaled [5]: 3.91 L/h/kg
logD [7]: 1.67
inhibition [8]: Dose-Dependent Effect
SMILES: O=C(/C=C/CNCCOc1ccc(Oc2c(-c3ccc(F)cc3)sc3cc(O)ccc23)cc1)N1CCC1
Activity (MCF7 [2]): 0.5%
Activity (MCF7 [3]): 5.3%
Activity (Estrogen receptor): Not Active
Activity (MCF7 [4]): 15.48%
Activity (MCF7 [6]): 1.2%
Activity (MCF7 [9]): 18.3%
